≈ marks a conversion by molar mass, not a printed value. Calls of active or inactive are those of the source. No cut-off for these calls is given here.
What was measured:
[1] = tested on: Vesicular stomatitis virus; assay: Antiviral activity against vesicular stomatitis virus by CPE assay; format: functional, organism-based
Method in brief: (§1)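 Compounds were tested at concentrations up to 100 μg/mL, and antiviral activity was expressed as EC50. For the […] line, the virus was strain […]. Cell hosts named in the work were MT4 (HTLV-1-infected human T-lymphocytes), HeLa and Vero (African green monkey kidney) cells.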

Influenza A virus [2] = format: functional, organism-based; conditions: H1N1
Vero = assay: Cytotoxicity against Vero cells; format: cell-based; conditions: chlorocebus sabaeus
Method in brief: (§2)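 Cytotoxicity was assessed on uninfected cells: Vero (African green monkey kidney) and HeLa (human cervical carcinoma). Compounds were tested up to 100 μg/mL, and the value was reported as CC50, the 50% cytotoxic concentration.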

Feline coronavirus = assay: Antiviral activity against Feline coronavirus WSU; format: functional, organism-based
Method in brief: (§3)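 Feline virus strain WSU screened together with influenza A strains; test concentrations went up to 100 μg/mL, with antiviral activity and cytotoxicity both assessed.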

[3] = tested on: Feline infectious peritonitis virus; assay: Antiviral activity against FIP WSU; format: functional; method in brief: as §3
[4] = tested on: Human immunodeficiency virus 1; assay: Antiviral activity against HIV1 3B by CPE assay; format: functional, organism-based; conditions: Human immunodeficiency virus 1, 3B
Coxsackievirus B3 = assay: Antiviral activity against coxsackie B virus type 3 by CPE assay; format: functional, organism-based; conditions: Enterovirus B
[5] = tested on: Human T-cell leukemia virus type I; assay: Cytostatic activity against HTLV1 infected human MT4 lymphocyte; format: functional
Method in brief: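 HTLV-1-infected human T-lymphocyte MT4 cells were exposed to compound at concentrations up to 100 μg/mL. Read-out was the 50% cytostatic concentration (CS50).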

Human alphaherpesvirus 1 = assay: Antiviral activity against HSV1 by CPE assay; format: functional, organism-based; method in brief: as §1
Influenza A virus [6] = assay: Antiviral activity against influenza virus type A H3N2; format: functional, organism-based
Method in brief: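 Influenza A viruses were H1N1 strain Taiwan and H3N2 strain Johannesburg. Compounds were tested for antiviral activity and cytotoxicity at concentrations up to 100 μg/mL.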

HeLa = assay: Cytotoxicity against human HeLa cells; format: cell-based; method in brief: as §2
[7] = tested on: Encephalomyocarditis virus; assay: Antiviral activity against encephalomyocarditis virus by CPE assay; format: functional, organism-based; conditions: Cardiovirus A; method in brief: as §1
Human alphaherpesvirus 2 = assay: Antiviral activity against HSV2 by CPE assay; format: functional, organism-based; method in brief: as §1

O=c1ccn([C@@H]2CS[C@H](CO)[C@H]2F)c(=O)[nH]1
EC50 [1]: > 100 µg/mL | Activity (Influenza A virus [2]): inactive | CC50 (Vero): > 100 µg/mL | Activity (Feline coronavirus): inactive | Activity [3]: inactive | EC50 [4]: > 100 µg/mL | EC50 (Coxsackievirus B3): > 100 µg/mL | CS50 [5]: >100 µg/mL | EC50 (Human alphaherpesvirus 1): > 100 µg/mL | Activity (Influenza A virus [6]): inactive | CC50 (HeLa): > 100 µg/mL | EC50 [7]: > 100 µg/mL | EC50 (Human alphaherpesvirus 2): > 100 µg/mL

NC(=O)c1ncn([C@@H]2O[C@H](CO)[C@@H](O)[C@H]2O)n1 [RIBAVIRIN]
EC50 [1]: 10.3 µg/mL (≈ 42.3 µM) | EC50 (Coxsackievirus B3): 64.1 µg/mL (≈ 262 µM) | CC50 (HeLa): > 300 µg/mL | EC50 [7]: 23.4 µg/mL (≈ 96 µM)

O=c1[nH]cnc2c1ncn2[C@H]1CC[C@@H](CO)O1 [DIDANOSINE]
CC50 (Vero): > 10 µg/mL | CS50 [5]: >100 µg/mL | EC50 (Human alphaherpesvirus 1): 0.17 µg/mL (≈ 0.72 µM) | EC50 (Human alphaherpesvirus 2): 0.47 µg/mL (≈ 1.99 µM)

Nc1ccn([C@@H]2CS[C@H](CO)[C@H]2F)c(=O)n1
EC50 [1]: 9.43 µg/mL (≈ 38.4 µM) | Activity (Influenza A virus [2]): inactive | CC50 (Vero): > 100 µg/mL | Activity (Feline coronavirus): inactive | Activity [3]: inactive | EC50 [4]: > 100 µg/mL | EC50 (Coxsackievirus B3): > 14.5 µg/mL | CS50 [5]: >100 µg/mL | EC50 (Human alphaherpesvirus 1): > 100 µg/mL | Activity (Influenza A virus [6]): inactive | CC50 (HeLa): 14.54 µg/mL (≈ 59.3 µM) | EC50 [7]: > 14.5 µg/mL | EC50 (Human alphaherpesvirus 2): > 100 µg/mL

Nc1ncnc2c1ncn2[C@@H]1CS[C@H](CO)[C@H]1F
EC50 [1]: > 100 µg/mL | Activity (Influenza A virus [2]): inactive | CC50 (Vero): > 100 µg/mL | Activity (Feline coronavirus): inactive | Activity [3]: inactive | EC50 [4]: > 100 µg/mL | EC50 (Coxsackievirus B3): > 100 µg/mL | CS50 [5]: >100 µg/mL | EC50 (Human alphaherpesvirus 1): > 100 µg/mL | Activity (Influenza A virus [6]): inactive | CC50 (HeLa): > 100 µg/mL | EC50 [7]: > 100 µg/mL | EC50 (Human alphaherpesvirus 2): > 100 µg/mL

Cc1cn([C@@H]2CS[C@H](CO)[C@H]2F)c(=O)[nH]c1=O
EC50 [1]: > 100 µg/mL | Activity (Influenza A virus [2]): inactive | CC50 (Vero): > 100 µg/mL | Activity (Feline coronavirus): inactive | Activity [3]: inactive | EC50 [4]: > 100 µg/mL | EC50 (Coxsackievirus B3): > 100 µg/mL | CS50 [5]: >100 µg/mL | EC50 (Human alphaherpesvirus 1): > 100 µg/mL | Activity (Influenza A virus [6]): inactive | CC50 (HeLa): > 100 µg/mL | EC50 [7]: > 100 µg/mL | EC50 (Human alphaherpesvirus 2): > 100 µg/mL

— ChEMBL document CHEMBL1144496, “Design, synthesis, and biological evaluation of novel iso-D-2',3'-dideoxy-3'-fluorothianucleoside derivatives” (Bioorg Med Chem, 2007)
